Source: PubChem
IDH1 R132H inh – inhibitors of IDH1 R132H reductase, primary screen, biochemical, plate reader, single point; Isocitrate dehydrogenase [NADP] cytoplasmic (Homo sapiens), O75874; diaphorase/resazurin fluorescence, 60 min; inhibition, % at 10 µM; actives 0.18% (n = 70,000); AID 624101, 2012; in the data active = inhibition above about 34%; inconclusive = no clear call, values can overlap the other calls; inactive = below about 11%
Target sequence (O75874 whole entry R132H): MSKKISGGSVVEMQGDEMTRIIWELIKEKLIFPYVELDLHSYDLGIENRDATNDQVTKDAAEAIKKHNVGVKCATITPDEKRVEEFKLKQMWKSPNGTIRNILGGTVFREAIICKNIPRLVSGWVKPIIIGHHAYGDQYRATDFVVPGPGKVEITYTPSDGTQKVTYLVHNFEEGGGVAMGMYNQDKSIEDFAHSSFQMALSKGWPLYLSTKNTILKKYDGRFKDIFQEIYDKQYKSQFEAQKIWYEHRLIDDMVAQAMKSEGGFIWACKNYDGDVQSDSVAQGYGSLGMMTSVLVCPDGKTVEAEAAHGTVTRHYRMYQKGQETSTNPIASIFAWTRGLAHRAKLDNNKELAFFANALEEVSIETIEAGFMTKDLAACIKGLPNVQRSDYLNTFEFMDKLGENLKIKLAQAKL
Pf Dd2 inh – P. falciparum Dd2 growth inhibitors, primary screen, SYBR Green fluorescence, single dose replicates. 72 h; active compounds read low. AID 1159554, 2015. actives 2.3% (n = 94,000). activity change, % at 10 µM; in the data active = activity change below about -80%; inconclusive = no clear call, values can overlap the other calls
T cruzi growth-1 – T. cruzi intracellular proliferation inhibitors, primary screen, cell-based, beta-gal Tulahuen parasites, NIH3T3 host, luminescence; T. cruzi beta-gal in NIH3T3, GalScreen luminescence, 90 h; inhibition, % at 8.34 µM; actives 5.9% (n = 77,000); AID 624255, 2012;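 active = mean inhibition above about 93%, with at least 55% of replicates each passing it, limit read from the data, passing the limit was not always enough; inconclusive = only one of those two conditions holds; inactive = neither condition holds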
KDM4C inh – inhibitors of GASC-1 (KDM4C) histone demethylase, primary screen, biochemical, single concentration HTS; Lysine-specific demethylase 4C (Homo sapiens), Q9H3R0; GST-KDM4C 2-372, H3K9me3 peptide, LANCE TR-FRET; inhibition, % at 12.5 µM; actives 0.15% (n = 96,000); AID 720574, 2013;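 active = mean replicate inhibition above about 25%, with at least 55% of replicates also reaching it, limit read from the data, passing the limit was not always enough; inconclusive = only one of those two conditions met; inactive = neither condition met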
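Test system: N-terminal GST-fused human GASC-1 (KDM4C) fragment, residues 2-372; quantity: GASC-1 enzyme at 10 nM final in reaction; dosing: single dose; schedule: 30 min demethylation and 1 h detection at room temperature; signal: LANCE TR-FRET, excitation 340 nm, emissions 618 and 671 nm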
T cruzi growth-2 – T. cruzi intracellular proliferation inhibitors, confirmation, cell-based, NIH3T3 host, beta-gal parasite, luminescence, cherry-pick | shares compounds with T cruzi growth-1 | actives 72% (n = 5,600) | T. cruzi beta-gal in NIH3T3, GalScreen luminescence, 90 h | AID 651739, 2012 | inhibition, % at 8.35 µM;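 active = mean replicate inhibition above about 95% and at least 55% of replicates individually reaching it, limit read from the data; inconclusive = only one of the two criteria is met; inactive = neither criterion is met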
T cruzi growth-3 – inhibitors of intracellular T. cruzi replication, confirmation, NIH3T3 host cells, beta-gal parasites, cherry-pick, set 2. actives 21% (n = 5,600). T. cruzi beta-gal in NIH3T3, GalScreen luminescence, 90 h. AID 651740, 2012. inhibition, % at 2.09 µM. shares compounds with T cruzi growth-1;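 active = mean inhibition above about 95%, with at least 55% of replicates also reaching it, limit read from the data; inconclusive = meets just one of the two conditions; inactive = meets neither condition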
NIH3T3 tox – cytotoxicity in mouse NIH/3T3 fibroblasts, confirmation, cytotoxicity control for T. cruzi proliferation inhibitor project, cell-based, cherry-pick, single point; shares compounds with T cruzi growth-1; NIH/3T3 viability, CellTiter-Glo ATP luminescence, 90 h; cytotoxicity (signal decrease), % at 8.35 µM; actives 14% (n = 5,600);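 active = mean signal decrease across replicates above about 35% based on untreated-well scatter, with enough replicates individually passing, limit read from the data; inconclusive = no rule stated though some were filed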
NIH3T3 tox 2 – NIH/3T3 fibroblast cytotoxicity, confirmation, cytotoxicity control, cell-based, cherry-pick, single point, set 2; actives 56% (n = 5,600); NIH/3T3 viability, CellTiter-Glo ATP luminescence, 90 h; AID 651744, 2012; shares compounds with T cruzi growth-1; inhibition, % at 24.9 µM;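 active = mean loss of cell viability signal at or above a set limit, and enough replicates individually reaching it; inconclusive = meets only the mean limit or only the replicate share; inactive = meets neither condition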
Numbers stand for hits; – = inactive; ? = inconclusive; · = no result shown; ! = not active in a repeat. An excerpt weighted towards active compounds, which were near 5.9% of everything screened.

SMILES | IDH1 R132H inh | Pf Dd2 inh | T cruzi growth-1 | KDM4C inh | T cruzi growth-2 | T cruzi growth-3 | NIH3T3 tox | NIH3T3 tox 2
C[C@@H]1CN([C@H](C)CO)C(=O)c2cc(N(C)C)ccc2O[C@H]1CN(C)Cc1ccc(C(=O)Nc2ccccc2N)cc1 | · | – | – | – | · | · | · | ·
Cc1ccc(-c2ccc3c(c2)O[C@@H](CN(C)Cc2cccnc2)[C@@H](C)CN([C@H](C)CO)S3(=O)=O)cc1 | · | – | 104.0 | – | 107.5 | 101.8 | 62.2 | 31.5
OC[C@@H]1[C@H](c2ccc(-c3ccc(F)cc3)cc2)[C@H]2CN(Cc3ccccn3)CCCCN12 | · | – | 99 | – | 107 | – | – | 108
C[C@H](CO)N1C[C@H](C)[C@H](CN(C)S(=O)(=O)c2ccccc2)Oc2cc(-c3cccc(F)c3)ccc2S1(=O)=O | · | – | 120 | – | 97 | 100 | – | 34
C[C@H]1CN([C@@H](C)CO)S(=O)(=O)c2ccc(C#CC(C)(C)O)cc2O[C@@H]1CN(C)Cc1ccc(-c2ccccc2)cc1 | · | – | 118 | – | 98 | 112 | 120 | 104
Cn1c(=O)c([N+](=O)[O-])c(NCc2ccco2)c2ccccc21 | – | · | · | · | · | · | · | ·
Cc1ccc(S(=O)(=O)Nc2ccc3c(c2)C(=O)N([C@@H](C)CO)C[C@@H](C)[C@H](CN(C)C(=O)NC2CCCCC2)OCCCC[C@H](C)O3)cc1 | · | – | 114.2 | – | – | – | – | –
O=C(Nc1cc(F)ccc1F)N1CCCCN2[C@H](C1)[C@H](c1ccc(-c3ccccc3)cc1)[C@@H]2CO | · | – | 99 | – | 108 | – | – | –
O=C(N/N=C/c1c(O)ccc2ccccc12)c1ccccc1O | – | · | · | · | · | · | · | ·
O=C(CN1C(=O)c2ccc([N+](=O)[O-])cc2C1=O)Nc1ccccc1-c1ccccc1 | – | · | · | · | · | · | · | ·
CCCC#Cc1cnc2c(c1)C(=O)N([C@H](C)CO)C[C@H](C)[C@H](CN(C)S(=O)(=O)c1ccccc1)O2 | – | – | – | – | · | · | · | ·
COc1cccc(NC(=O)N(C)C[C@@H]2Oc3ncc(C#Cc4ccc(F)cc4)cc3C(=O)N([C@H](C)CO)C[C@@H]2C)c1 | · | – | 104 | – | 98 | – | – | 81
O=C(C[C@@H]1CC[C@H]2[C@@H](COC[C@@H](O)CN2C(=O)Nc2ccc(Cl)cc2)O1)NCCc1ccncc1 | · | – | – | – | · | · | · | ·
C[C@@H]1CCCCO[C@H](CN(C)C(=O)Nc2ccc(F)cc2)[C@H](C)CN([C@H](C)CO)C(=O)c2cc(NC(=O)CCC(F)(F)F)ccc2O1 | · | – | 97.5 | – | – | – | – | 31.5
O=C(C[C@@H]1C[C@H]2c3cc(NC(=O)Nc4ccccc4F)ccc3O[C@H]2[C@H](CO)O1)NCc1ccc(Oc2ccccc2)cc1 | – | – | 106 | – | – | – | – | 78
Cc1c(CC(=O)O)c(=O)oc2cc(OCC(=O)O)ccc12 | – | · | · | · | · | · | · | ·
C[C@@H]1CN([C@@H](C)CO)S(=O)(=O)c2ccc(C#CC3CCCCC3)cc2O[C@@H]1CN(C)Cc1cccnc1 | · | – | 102! | – | 113 | – | 51 | 105
COc1ccc(-c2ccc([C@H]3[C@H](C#N)N(C(=O)NC(C)C)[C@H]3CO)cc2)cc1 | · | – | – | – | · | · | · | ·
CC(C)c1nnc(NC(=O)CC(NC(=O)c2ccccc2)c2ccccc2)s1 (stereo not drawn) | – | · | · | · | · | · | · | ·
O=S(=O)(c1ccc(F)cc1)N1C[C@H]2[C@@H](c3ccccc31)[C@H](CO)N2Cc1ccccc1Cl | · | – | 108 | – | 102 | – | – | 38
N#C[C@@H]1[C@H](c2ccc(C#CCC3CCCC3)cc2)[C@H](CO)N1C(=O)CN1CCOCC1 | · | – | ? | – | 102.3 | 106.8 | – | 77.1
COc1ccc(S(=O)(=O)N2CCCCN3[C@@H](CO)[C@H](c4ccc(-c5cccnc5)cc4)[C@@H]3C2)cc1 | · | – | – | – | · | · | · | ·
COc1ccc(-c2nnc(SCCCN3C(=O)c4cccc5cccc(c45)C3=O)n2C)cc1OC | – | · | · | · | · | · | · | ·
C[C@@H]1CN([C@@H](C)CO)C(=O)c2cc(NC(=O)Nc3ccc(C(F)(F)F)cc3)ccc2O[C@@H](C)CCCCO[C@H]1CN(C)S(=O)(=O)c1ccccc1 | · | – | 109 | – | 103 | 114 | – | –
CN(C)c1ccc2c(c1)[C@H]1C[C@H](CC(=O)NCc3ccc(-c4ccccc4)cc3)O[C@@H](CO)[C@H]1O2 | – | – | 113.7 | – | 110.3 | 102.4 | – | –
SMILES | IDH1 R132H inh | Pf Dd2 inh | T cruzi growth-1 | KDM4C inh | T cruzi growth-2 | T cruzi growth-3 | NIH3T3 tox | NIH3T3 tox 2
CCn1c(SCC(=O)Nc2ccc(C)c(C)c2)nnc1-c1ccncc1 | – | · | · | · | · | · | · | ·
CCNC(=O)C[C@@H]1CC[C@@H]2[C@@H](COc3ccc(NC(=O)c4ccc5c(c4)OCO5)cc3C(=O)N2C)O1 | · | – | – | – | · | · | · | ·
C[C@H](CO)N1C[C@H](C)[C@H](CN(C)Cc2ccc(C(F)(F)F)cc2)OCCCC[C@H](C)Oc2ccc(NC(=O)Nc3ccc(F)cc3)cc2C1=O | · | – | – | – | · | · | · | ·
N#C[C@@H]1[C@@H](c2ccc(C#Cc3cccc(F)c3)cc2)[C@@H](CO)N1C(=O)C1CCCC1 | · | – | 100.4 | – | 107.4 | – | – | 63.6
COc1ccc(S(=O)(=O)N2C[C@H](O)COC[C@H]3O[C@@H](CC(=O)NCc4ccc(Cl)c(Cl)c4)CC[C@@H]32)cc1 | · | – | 98 | – | 100 | – | – | 42
N#C[C@H]1[C@@H](c2ccc(C#CC3CC3)cc2)[C@@H](CO)N1S(=O)(=O)c1ccccc1 | · | – | 96 | – | 107 | – | – | 36
